In ChEMBL document CHEMBL4823286, “Synthesis and evaluation of novel 2,4-diaminopyrimidines bearing a sulfoxide moiety as anaplastic lymphoma kinase (ALK) inhibition agents” (Bioorg Med Chem Lett, 2021):

How the values were obtained:
BaF3 = assay: Antiproliferative activity against mouse BaF3 cells overexpressing ALK assessed as inhibition of cell proliferation measured by CCK8 assay; assay type: functional, cell-based
Procedure, shortened: (§1)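 Cell proliferation inhibition; IC50 given as mean ± SD of three independent experiments.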

NCI-H2228 = assay: Antiproliferative activity against human NCI-H2228 cells assessed as inhibition of cell proliferation measured by CCK8 assay; assay type: functional, cell-based; procedure, shortened: as §1

## CC[S+]([O-])c1cc(F)ccc1Nc1nc(Nc2ccc(N3CCC(N(C)C)CC3)cc2OC)ncc1Cl (configuration not stated)
BaF3
  IC50: 79.4 nM
NCI-H2228
  IC50: 337 nM
